Source: ChEMBL document CHEMBL1137471, “Dihydroxypyridopyrazine-1,6-dione HIV-1 integrase inhibitors” (Bioorg Med Chem Lett, 2007)

Assays:
[1] = tested on: Liver microsomes; assay: Protein binding in rat liver microsomes per 60 mins in absence of NADPH; type: ADME, Microsome; conditions: 1 h
How it was run: (§1)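 [14C]-labelled compound incubated with rat or human liver microsomes, with or without NADPH. Irreversibly bound radioactivity expressed as pmol equiv/mg/60 min.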

[2] = tested on: Liver microsomes; assay: Protein binding in rat liver microsomes per 60 mins in presence of NADPH; type: ADME, Microsome; conditions: 1 h; how it was run: as §1
[3] = tested on: Liver microsomes; assay: Protein binding in human liver microsomes per 60 mins in presence of NADPH; type: ADME, Microsome; conditions: 1 h; how it was run: as §1
[4] = tested on: Liver; assay: Protein binding in rat liver after 6 hrs; type: ADME, tissue-based
How it was run: (§2)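 [14C]-labelled compound given to rats in vivo. Irreversibly bound radioactivity measured in plasma and liver at 2, 6 and 24 h, expressed as pmol equiv/mg protein.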

[5] = tested on: Plasma; assay: Protein binding in rat plasma after 24 hrs; type: ADME, cell-free; how it was run: as §2
[6] = tested on: Liver; assay: Protein binding in rat liver after 24 hrs; type: ADME, tissue-based; how it was run: as §2
[7] = tested on: Liver; assay: Protein binding in rat liver after 2 hrs; type: ADME, tissue-based; how it was run: as §2
[8] = tested on: Plasma; assay: Protein binding in rat plasma after 2 hrs; type: ADME, cell-free; how it was run: as §2
[9] = tested on: Plasma; assay: Protein binding in rat plasma after 6 hrs; type: ADME, cell-free; how it was run: as §2
[10] = tested on: Liver microsomes; assay: Protein binding in human liver microsomes per 60 mins in absence of NADPH; type: ADME, Microsome; conditions: 1 h; how it was run: as §1
[11] = biological target: Human immunodeficiency virus type 1 integrase (Human immunodeficiency virus 1, UniProt Q7ZJM1); assay: Inhibition of HIV1 recombinant integrase strand transfer activity
How it was run: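 Strand transfer by recombinant HIV-1 integrase (0.1 µM) preassembled on immobilized oligonucleotides. Inhibition is relative to a no-inhibitor control run in quadruplicate and averaged, with background subtracted. IC50 given as mean of three experiments with standard deviation.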

[12] = tested on: MT4; assay: Cytotoxicity against human MT4 cells upto 20 uM after 24 hrs; type: cell-based; conditions: mt4, 24 h
[13] = tested on: Human immunodeficiency virus 1; assay: Antiviral activity against HIV1 3B infected in human MT4 cells assessed as inhibition of replication after 3 days by ELISA; type: functional; conditions: Human immunodeficiency virus 1, 3B, MT4, 72 h; read-out: CIC95
[14] = Bioavailability in rat at 10 mg/kg, po; type: ADME, organism-based; conditions: in vivo
How it was run: (§3)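 Rats dosed orally at 10 mg/kg as a solution in 1% aqueous methylcellulose. Plasma sampled through 24 h.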

[15] = species on record: Rattus norvegicus; assay: Plasma concentration in rat after 2 to 24 hrs; type: ADME, organism-based; conditions: in vivo; how it was run: as §3

Sequence of Human immunodeficiency virus type 1 integrase (Q7ZJM1 whole entry): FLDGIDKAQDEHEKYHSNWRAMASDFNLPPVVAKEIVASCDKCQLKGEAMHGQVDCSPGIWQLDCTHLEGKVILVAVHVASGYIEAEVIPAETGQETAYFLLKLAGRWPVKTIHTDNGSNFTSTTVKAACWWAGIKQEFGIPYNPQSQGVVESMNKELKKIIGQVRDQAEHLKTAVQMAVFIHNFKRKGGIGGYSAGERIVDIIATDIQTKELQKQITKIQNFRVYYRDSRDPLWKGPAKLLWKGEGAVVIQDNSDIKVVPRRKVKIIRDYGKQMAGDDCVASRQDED

O=C1c2[14c](O)[14c](O)cc(=O)n2CCN1Cc1ccc(F)cc1
Activity [1]: 24.7 pmolequiv/mg
Activity [2]: 24.2 pmolequiv/mg
Activity [3]: 19.6 pmolequiv/mg
PPB [4]: < 5 pmolequiv/mg
PPB [5]: < 5 pmolequiv/mg
PPB [6]: < 5 pmolequiv/mg
PPB [7]: < 5 pmolequiv/mg
PPB [8]: < 5 pmolequiv/mg
PPB [9]: < 5 pmolequiv/mg
Activity [10]: 15.2 pmolequiv/mg

O=C1c2c(O)c(O)cc(=O)n2CCN1Cc1ccccc1
IC50 [11]: 230 nM
Activity [12]: Non-toxic
IC95 [13]: 2500 nM

O=c1c2c(O)c(O)cc(=O)n2ccn1Cc1ccc(F)cc1
IC50 [11]: 40 nM

O=C1c2c(O)c(O)c(Br)c(=O)n2CCN1Cc1ccc(F)cc1
IC50 [11]: 30 nM
Activity [12]: Non-toxic
IC95 [13]: 1000 nM

O=C1c2c(O)c(O)c(I)c(=O)n2CCN1Cc1ccc(F)cc1
IC50 [11]: 20 nM
Activity [12]: Non-toxic
IC95 [13]: > 1000 nM

O=C1c2c(O)c(O)cc(=O)n2CCN1Cc1cccc(Cl)c1
IC50 [11]: 40 nM
Activity [12]: Non-toxic
IC95 [13]: 500 nM

O=C1c2c(O)c(O)cc(=O)n2CCN1Cc1ccc(F)c(Cl)c1
IC50 [11]: 40 nM
Activity [12]: Non-toxic
IC95 [13]: 250 nM

O=C1c2c(O)c(O)cc(=O)n2CCN1Cc1ccc(F)cc1
IC50 [11]: 100 nM
bioavailability [14]: 69%
Activity [12]: Non-toxic
IC95 [13]: 310 nM
concentration [15]: 500 nM

N#Cc1c(O)c(O)c2n(c1=O)CCN(Cc1ccc(F)cc1)C2=O
IC50 [11]: 20 nM
Activity [12]: Non-toxic
IC95 [13]: > 1000 nM

O=C1c2c(O)c(O)cc(=O)n2CCN1Cc1ccc(Cl)cc1
IC50 [11]: 380 nM
Activity [12]: Non-toxic
IC95 [13]: 1000 nM

O=C1c2c(O)c(O)cc(=O)n2CCCN1Cc1ccc(F)cc1
IC50 [11]: 1040 nM

O=C1c2c(O)c(O)cc(=O)n2CCN1Cc1ccccc1Cl
IC50 [11]: 370 nM
Activity [12]: Non-toxic
IC95 [13]: > 1000 nM
